Series [1] concerns the target T1, Multidrug efflux pump subunit AcrB (Escherichia coli (strain K12)) (UniProt P31224).
T1 sequence (whole entry): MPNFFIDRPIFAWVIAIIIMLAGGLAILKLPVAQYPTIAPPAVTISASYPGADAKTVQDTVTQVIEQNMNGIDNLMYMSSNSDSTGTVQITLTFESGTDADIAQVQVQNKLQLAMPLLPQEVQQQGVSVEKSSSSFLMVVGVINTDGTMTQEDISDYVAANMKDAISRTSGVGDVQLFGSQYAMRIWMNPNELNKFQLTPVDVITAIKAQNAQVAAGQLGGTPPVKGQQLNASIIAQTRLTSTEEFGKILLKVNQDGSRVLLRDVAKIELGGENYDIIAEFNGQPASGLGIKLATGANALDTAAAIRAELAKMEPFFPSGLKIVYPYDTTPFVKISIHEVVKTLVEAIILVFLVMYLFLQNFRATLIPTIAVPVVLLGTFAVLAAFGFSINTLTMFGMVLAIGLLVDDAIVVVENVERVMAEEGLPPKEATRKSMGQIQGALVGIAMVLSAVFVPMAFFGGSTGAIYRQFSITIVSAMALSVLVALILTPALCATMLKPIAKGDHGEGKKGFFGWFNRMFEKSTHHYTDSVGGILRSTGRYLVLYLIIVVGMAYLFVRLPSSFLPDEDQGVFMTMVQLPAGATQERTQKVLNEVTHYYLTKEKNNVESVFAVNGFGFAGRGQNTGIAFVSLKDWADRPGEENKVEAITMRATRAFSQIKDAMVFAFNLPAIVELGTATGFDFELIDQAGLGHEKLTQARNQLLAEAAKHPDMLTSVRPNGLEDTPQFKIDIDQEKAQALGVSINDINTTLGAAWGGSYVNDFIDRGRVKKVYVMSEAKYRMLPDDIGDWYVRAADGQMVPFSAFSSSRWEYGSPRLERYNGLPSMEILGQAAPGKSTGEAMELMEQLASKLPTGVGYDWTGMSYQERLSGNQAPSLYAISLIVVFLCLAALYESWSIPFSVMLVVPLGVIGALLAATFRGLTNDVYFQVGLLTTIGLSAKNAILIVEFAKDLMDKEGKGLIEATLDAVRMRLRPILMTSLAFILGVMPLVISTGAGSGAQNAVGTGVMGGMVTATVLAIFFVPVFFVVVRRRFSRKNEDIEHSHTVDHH
Put plainly: Inhibition of AcrB in Escherichia coli BW25113 assessed as reduction in glucose-induced nile red efflux at 50 uM preincubated for 15 mins followed by nile red addition and incubated for 3 hrs in shaker in presence of CCCP by fluorimetric analysis. The note with it: time 3.25 hrs. The method, boiled down:
(§1)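 Wild-type and AcrB-deleted cells were preloaded with Nile Red, with or without compound. Fluorescence was recorded, and efflux was triggered at 100 s with 0.2% glucose. Traces were compared with the deletion-strain level. Triplicate experiments used different cell batches.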

In series [2] the target is T1, Multidrug efflux pump subunit AcrB (Escherichia coli (strain K12)). Put plainly: Inhibition of AcrB in multidrug-resistant Escherichia coli BW25113 assessed as potentiation of levofloxacin-induced antibacterial activity by measuring fold change in levofloxacin MIC at 8 ug/ml by checkerboard titration method relative to levofloxacin MIC. As to conditions: dose 8.0 µg/ml.

Series [3] shares this target. Put plainly: Inhibition of AcrB in multidrug-resistant Escherichia coli BW25113 assessed as potentiation of tetraphenylphosphonium-induced antibacterial activity by measuring fold change in tetraphenylphosphonium MIC at 8 ug/ml by checkerboard titration method relative to tetraphenylphosphonium MIC. As to conditions: dose 8.0 µg/ml.
Series [4] has the same target. Put plainly: Inhibition of AcrB in multidrug-resistant Escherichia coli BW25113 assessed as potentiation of erythromycin-induced antibacterial activity by measuring fold change in erythromycin MIC at 8 ug/ml by checkerboard titration method relative to erythromycin MIC. As to conditions: dose 8.0 µg/ml.
Series [5] has the same target. Put plainly: Inhibition of AcrB in multidrug-resistant Escherichia coli BW25113 assessed as potentiation of tetraphenylphosphonium-induced antibacterial activity by measuring fold change in tetraphenylphosphonium MIC at 128 ug/ml by checkerboard titration method relative to tetraphenylphosphonium MIC. As to conditions: dose 128.0 µg/ml.
Series [6] shares this target. Put plainly: Inhibition of AcrB in multidrug-resistant Escherichia coli BW25113 assessed as potentiation of erythromycin-induced antibacterial activity by measuring fold change in erythromycin MIC at 128 ug/ml by checkerboard titration method relative to erythromycin MIC. The note with it: dose 128.0 µg/ml.
For series [7] the target is unchanged. As to the kind of experiment: Inhibition of AcrB in multidrug-resistant Escherichia coli BW25113 assessed as potentiation of chloramphenicol-induced antibacterial activity by measuring fold change in chloramphenicol MIC at 128 ug/ml by checkerboard titration method relative to chloramphenicol MIC. As to conditions: dose 128.0 µg/ml.
Series [8] in a line: Cytotoxicity against human HepG2 cells assessed as growth inhibition at 10 uM relative to control. The note with it: read-out: GI. In kind it is cell-based. Put shortly:
(§2)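 HepG2 cells treated at 10 μM and at 100 μM. Cell viability or inhibition rate recorded per concentration, with paclitaxel as positive control.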

A short description of series [9]: Cytotoxicity against human HepG2 cells assessed as growth inhibition at 100 uM relative to control. In kind it is cell-based. The note with it: read-out: GI. The method, boiled down:
as §2

Series [10] relates to Cell membrane. As to the kind of experiment: Induction of outer membrane permeabilization in wild type Escherichia coli BW25113 assessed as increase in nitrocefin hydrolysis at 256 ug/ml in presence of CCCP by spectroscopic analysis. As to conditions: dose 256 µg/ml. Put shortly: (§3)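 Intact E. coli were treated with 10 μM CCCP to block nitrocefin efflux, then given compound, nothing, or polymyxin B as permeabilizer control. Nitrocefin was added, and hydrolysis by periplasmic β-lactamase was followed as the rise in absorbance at 490 nm. Duplicate experiments were run on different days.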

In series [11] the target is T1, Multidrug efflux pump subunit AcrB (Escherichia coli (strain K12)). As to the kind of experiment: Inhibition of AcrB in multidrug-resistant Escherichia coli BW25113 assessed as potentiation of chloramphenicol-induced antibacterial activity by measuring fold change in chloramphenicol MIC at 64 ug/ml by checkerboard titration method relative to chloramphenicol MIC. As to conditions: dose 64.0 µg/ml.

For series [12] the target is unchanged. Put plainly: Inhibition of AcrB in multidrug-resistant Escherichia coli BW25113 assessed as potentiation of tetraphenylphosphonium-induced antibacterial activity by measuring fold change in tetraphenylphosphonium MIC at 64 ug/ml by checkerboard titration method relative to tetraphenylphosphonium MIC. The note with it: dose 64.0 µg/ml.
Series [13] has the same target. As to the kind of experiment: Inhibition of AcrB in Escherichia coli BW25113 assessed as reduction in glucose-induced nile red efflux at 100 to 200 uM preincubated for 15 mins followed by nile red addition and incubated for 3 hrs in shaker in presence of CCCP by fluorimetric analysis. As to conditions: dose 100-200 µM, time 3.25 hrs. The method, boiled down: as §1

Series [14] deals with Cell membrane. Put plainly: Induction of outer membrane permeabilization in wild type Escherichia coli BW25113 assessed as increase in nitrocefin hydrolysis at 64 ug/ml in presence of CCCP by spectroscopic analysis. As to conditions: dose 64 µg/ml. The method, boiled down: as §3
Series [15] relates to Cell membrane. Put plainly: Induction of outer membrane permeabilization in wild type Escherichia coli BW25113 assessed as increase in nitrocefin hydrolysis at 32 ug/ml in presence of CCCP by spectroscopic analysis. The note with it: dose 32 µg/ml. Put shortly:
as §3

Series [16] relates to Cell membrane. Put plainly: Induction of outer membrane permeabilization in wild type Escherichia coli BW25113 assessed as increase in nitrocefin hydrolysis at 8 ug/ml in presence of CCCP by spectroscopic analysis. As to conditions: dose 8 µg/ml. The method, boiled down:
as §3

Activity calls are given as the source filed them. The calls are words filed in the database; no cut-off is given here. Bounds are passed on as bounds.

For the compound `CC1(C)CCc2c(C(=O)N3CCOCC3)cc3c(OCc4ccc(C(F)(F)F)cc4)cccc3c2O1`, in series [1], the inhibition result is “Active”.
Consider `Cc1ccc(COc2cccc3c4c(c(-c5nnco5)cc23)CCC(C)(C)O4)cc1`, for which the fold change (FC) in [2] is 2; in [3], 2; in series [4], 2; in series [5] it was under 16; in [6] it was under 16; in series [7], under 16. For the same compound, the inhibition at 10 µM in series [8] stood at 6%. Besides, the inhibition at 100 µM in [9] is 87%.
Turning to `Cc1ccccc1COc1cccc2c3c(c(-c4nnco4)cc12)CCC(C)(C)O3`, in series [10], the Activity result is “Not Active”.
`CC1(C)CC(=O)c2ccc(OCC(=O)Nc3ccc(C#N)c(C(F)(F)F)c3)cc2O1`: the fold change (FC) in [11] worked out at 2; in series [12], 4. Also, the inhibition entry in [13] was “Active”. In addition, the Activity entry in series [14] was “Not Active”.
Turning to `CNC(=O)c1ccc(COc2cccc3c4c(c(Cn5cnnn5)cc23)CCC(C)(C)O4)cc1`, the inhibition entry in series [13] is “Active”. Also, the Activity entry in series [14] is listed as “Not Active”.
With `CC1(C)CCc2c(-c3nnco3)cc3c(OCc4ccc(C#N)cc4)cccc3c2O1`, the inhibition result in series [1] was “Active”.
As to `CC1(C)CCc2c(Cn3cnnn3)cc3c(OCc4ccccc4)cccc3c2O1`, in series [14], the Activity entry is “Not Active”.
On to `COc1cccc(COc2cccc3c4c(c(C(=O)N5CCOCC5)cc23)CCC(C)(C)O4)c1`, for which, in series [1], the inhibition result is “Active”.
On to `C=CC(=O)Nc1ccc(COc2cccc3c4c(c(Cn5cnnn5)cc23)CCC(C)(C)O4)cc1`, for which the inhibition entry in [1] is “Active”. Besides, in series [15], the Activity result is given as “Not Active”.
For the compound `COc1cccc(COc2cccc3c4c(c(-c5nnco5)cc23)CCC(C)(C)O4)c1`, the inhibition entry in [13] is “Active”.
With `CC1(C)CCc2c(C(=O)N3CCOCC3)cc3c(OCc4ccccc4)cccc3c2O1`, the inhibition at 10 µM in series [8] was 2%. Moreover, the inhibition at 100 µM in series [9] was 66%.
For the compound `CC1CN(C(=O)c2cc3c(OCc4c(Cl)cccc4Cl)cccc3c3c2CCC(C)(C)O3)CC(C)O1` (stereo not drawn), the fold change (FC) in series [2] turned out to be 2. In addition, in [16], the Activity result is recorded as “Not Active”.
As for `CC1(C)CC(=O)c2ccc(OCCNC3CCCC3)cc2O1`, in series [13], the inhibition entry is “Active”.
For `CC1(C)CCc2c(-c3nnco3)cc3c(OCc4ccc([N+](=O)[O-])cc4)cccc3c2O1`, in [10], the Activity result was “Not Active”.

(Values after ChEMBL document CHEMBL4732114, “Design and structural optimization of novel 2H-benzo[h]chromene derivatives that target AcrB and reverse bacterial multidrug resistance” (Eur J Med Chem, 2021).)
